High-throughput results as filed in PubChem BioAssay.
ERp5 inh – inhibitors of human ERp5; Q15084; ERp5 insulin aggregation, absorbance 650 nm, 90 min; inhibition, % at 9.99 µM; hit rate 0.05% among 350,000; AID 651711;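 active = mean replicate inhibition above about 25%, with every replicate also reaching it, limit read from the data, passing the limit was not always enough; inconclusive = only one of those two criteria met; inactive = neither criterion met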
Target sequence (Q15084 whole entry, looked up): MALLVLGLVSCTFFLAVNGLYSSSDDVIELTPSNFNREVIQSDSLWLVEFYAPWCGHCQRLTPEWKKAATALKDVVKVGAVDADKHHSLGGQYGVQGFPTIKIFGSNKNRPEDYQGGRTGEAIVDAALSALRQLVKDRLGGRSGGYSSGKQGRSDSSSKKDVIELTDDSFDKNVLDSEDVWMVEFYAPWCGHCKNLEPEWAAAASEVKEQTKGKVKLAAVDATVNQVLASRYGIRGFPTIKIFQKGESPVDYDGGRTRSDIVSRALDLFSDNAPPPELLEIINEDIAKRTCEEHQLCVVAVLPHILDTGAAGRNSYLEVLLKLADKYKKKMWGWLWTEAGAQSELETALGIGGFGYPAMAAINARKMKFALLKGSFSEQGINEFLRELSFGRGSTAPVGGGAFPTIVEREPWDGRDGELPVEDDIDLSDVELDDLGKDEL
C2C12 statin – suppression of simvastatin myotoxicity. C2C12 myotubes + simvastatin, ATP luminescence, 48 h; scaled: DMSO 0, geranylgeraniol control 100. rescue of ATP level, % at 7.49 µM. hit rate 0.78% among 330,000;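 active = mean ATP rescue above about 67%, or every replicate alone reaching that limit, limit read from the data, passing the limit was not always enough; inconclusive = no clear call, values can overlap the other calls; inactive = mean under the limit and some replicate under it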;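 also: myotubes were challenged with 10 µM simvastatin during compound exposure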
F508del corr – CFTR F508del correction in bronchial cells; hit rate 0.36% among 350,000; CFBE cells, YFP halide quenching; stimulated with forskolin plus potentiator P3; % fluorescence drop versus neutral controls; AID 720511; activity (quench increase), % at 7.58 µM;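 active = mean added fluorescence quench of at least 8% versus neutral control, with both replicates also reaching 8%; inconclusive = only one of the mean or replicate conditions met; inactive = mean below 8% and not both replicates reaching 8%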;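 also: cells transiently co-express mutant CFTR-F508del with the halide-sensitive YFP; corrector assay measuring rescue of mutant channel to the surface after 24 h compound exposure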
PDI inh – PDI (human) enzyme inhibition | PDI insulin aggregation turbidity, A650, 90 min | hit rate 0.052% among 350,000 | P07237 | inhibition, % at 10 µM;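 active = mean inhibition across replicates of 30% or more, whatever share of single replicates reach that level; inconclusive = mean inhibition below 30% while every single replicate reaches 30%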
DENV2 CPE rescue – DENV2-induced cell death inhibition; DENV2-infected cells, cytopathic effect rescue, plate reader; AID 651640; hit rate 1.7% among 350,000; CPE inhibition, % at 9.99 µM; in the data active = CPE inhibition above about 20%, passing the limit was not always enough; inconclusive = no clear call, values can overlap the other calls; tested in BHK-21 cells
Cneo AK release – Cryptococcus neoformans lysis via adenylate kinase release | AID 651654 | hit rate 0.2% among 360,000 | lysis activity, % at 15 µM | C. neoformans lysis, adenylate kinase release luminescence, 4 h; normalised: neutral wells 0, clomiphene wells 100;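 active = mean lysis activity across replicates of at least 80%, whatever share of replicates individually reach that level; inactive = mean lysis activity below 80%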
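Material – Cryptococcus neoformans yeast cells · Quantity – 5 × 10^6 yeast cells/mL · Buffer or medium – YPD medium · Compound – single dose · Timing – 4 h static compound exposure, 37 °C, read 1 h post-reagent · Signal – adenylate kinase release luminescence · Read-out basis – lysis from increased AK signal · Benchmarks – Clomiphene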
Of the large screens only hits and unclear results are named; the others gave an inactive call; ! = a repeat was not active. Only some compounds are listed: those with a hit (about 2.3% of all), similar ones and a draw of the others.

Cc1ccc(S(=O)(=O)NNC2=NCCCCC2)cc1	C2C12 statin 92.2
O=S1(=O)CCO[C@H]2Cc3ccccc3[C@H]2N1Cc1cccc(Cl)c1	DENV2 CPE rescue inconclusive
C[C@@H]1CN([C@H](C)CO)C(=O)Cc2cc(NC(=O)c3ccncc3)ccc2O[C@H]1CN(C)S(=O)(=O)c1cn(C)cn1	ERp5 inh 77 (no result: PDI inh)
Cc1ccc(C(=O)c2c3ccc([N+](=O)[O-])cc3[n+]([O-])n2CCCN)cc1	DENV2 CPE rescue 21
COCC(=O)N1CCC2(CC1)CN(C(=O)Nc1ccccc1F)[C@H](CO)c1c2c2ccc(OC)cc2n1C	none (no result: C2C12 statin, PDI inh, Cneo AK release)
C[C@@H]1CCCCO[C@@H](CN(C)C(=O)CCC(F)(F)F)[C@@H](C)CN([C@H](C)CO)C(=O)c2cc(NS(C)(=O)=O)ccc2O1	none (no result: PDI inh)
CC(C)C[C@@H](CO)N1CCN(Cc2cccc(C#N)c2)CCC1=O	DENV2 CPE rescue 20.5
COc1ccc(S(=O)(=O)Nc2ccc3c(c2)C(=O)N(C)C[C@@H](OC)[C@H](C)CN(Cc2cc(F)ccc2F)[C@H](C)CO3)cc1	none (no result: PDI inh)
CC(C)(C)NC(=O)Cn1c(=O)oc2ccc(Cl)cc21	none
O=C(CCN1C(=O)/C(=C/c2ccccc2)SC1=S)NNC(=O)c1cccnc1	none (no result: ERp5 inh, C2C12 statin, F508del corr, DENV2 CPE rescue, Cneo AK release)
OC[C@@H]1[C@@H](c2ccc(-c3cccc(F)c3)cc2)[C@@H]2CN(CCC(F)(F)F)CCCCN12	none (no result: PDI inh)
Cc1cccc2c(-c3ccccc3)cc(=O)[nH]c12	C2C12 statin 84 (no result: ERp5 inh, F508del corr, DENV2 CPE rescue)
Cc1ccsc1C1Nc2ccc3ncccc3c2C2=C1C(=O)CCC2 (stereo not given)	C2C12 statin 79 (no result: F508del corr, DENV2 CPE rescue)
CCCC#Cc1ccc2c(c1)O[C@@H](CN(C)Cc1ccccc1)[C@H](C)CN([C@@H](C)CO)S2(=O)=O	none (no result: ERp5 inh, PDI inh, DENV2 CPE rescue, Cneo AK release)
CN(C(=O)c1ccc(NC(=O)Cc2ccc(NC(=O)C3CCN(C(=O)C4CCC4)CC3)cc2)cc1)C1CC1	none
COc1cccc(-c2ccc(C3[C@@H]4CN(S(=O)(=O)c5cn(C)cn5)C[C@H]3N4)cc2)c1 (stereo not given in full)	DENV2 CPE rescue 130.9! (no result: ERp5 inh, C2C12 statin, PDI inh, Cneo AK release)
COc1cccc(CN2CC3(CCN(C)CC3)c3c(n(C)c4cc(OC)ccc34)[C@@H]2CO)c1	none (no result: C2C12 statin, PDI inh, Cneo AK release)
CS(=O)(=O)N1C[C@H](O)COC[C@H]2O[C@@H](CC(=O)NCc3ccc(-c4ccccc4)cc3)CC[C@@H]21	DENV2 CPE rescue 79 (no result: PDI inh)
O=C1CCC(=O)N1c1nc2nc(-c3ccccc3)cc(-c3ccccc3)n2n1	PDI inh 33 (no result: ERp5 inh, F508del corr, DENV2 CPE rescue)
C/C=C/c1ccc2c(c1)[C@H]1[C@H](CCN1C(=O)c1ccc(F)cc1)[C@H](CO)N2	none (no result: C2C12 statin, PDI inh, Cneo AK release)
O=C(Nc1ccc(F)cc1)N1C[C@@H]2[C@H](c3ccccc31)[C@H](CO)N2C(=O)c1ccc(F)cc1	none (no result: PDI inh)
CC1=C(C(=O)N(C)C)CC(CC(=O)NCc2cccc3ccccc23)C(=O)N1CCCN1CCCC1=O (stereo not given)	F508del corr 8.3
NC(c1csc(Nc2cc(Oc3ccccc3)ncn2)n1)C1CCCCC1 (stereo not given)	none
CO[C@H]1CN(C)C(=O)c2cc(NC(=O)NC(C)C)ccc2OC[C@@H](C)N(Cc2ccccc2)C[C@H]1C	none (no result: PDI inh)
NC(=O)c1ncn([C@@H]2O[C@H](C(=O)N[C@H](Cc3c[nH]c4ccccc34)C(=O)N3CCN(CC(=O)N4CCCC4)CC3)[C@@H](O)[C@H]2O)n1	DENV2 CPE rescue 21 (no result: C2C12 statin, PDI inh, Cneo AK release)
C[C@H]1CCCCO[C@@H](CN(C)Cc2ccncc2)[C@@H](C)CN([C@@H](C)CO)C(=O)c2cc(NC(=O)Nc3ccccc3)ccc2O1	Cneo AK release 99 (no result: C2C12 statin, PDI inh)
CCC(=O)OCCNc1cc(Sc2nc3ccccc3s2)c2nonc2c1[N+](=O)[O-]	C2C12 statin 102 (no result: ERp5 inh, F508del corr, DENV2 CPE rescue)
CC(C)NC(=O)N1C[C@H]2[C@@H](c3ccccc31)[C@H](CO)N2C(=O)Nc1cccc(F)c1	DENV2 CPE rescue inconclusive (no result: PDI inh)
CC=Cc1ccc2n(c1=O)C[C@@H]1[C@@H](CO)[C@H](C(=O)NCC(F)(F)F)[C@H]2N1C(C)=O (mixture of isomers)	DENV2 CPE rescue 76 (no result: PDI inh)
C[C@H]1CCCCO[C@H](CN(C)C(=O)Nc2ccc(F)cc2)[C@@H](C)CN([C@@H](C)CO)C(=O)c2cc(NS(=O)(=O)c3ccc(Cl)cc3)ccc2O1	Cneo AK release 84.7 (no result: C2C12 statin, PDI inh, DENV2 CPE rescue)
COc1ccc2c3c(n(C)c2c1)[C@H](CO)N(C(=O)CN1CCOCC1)CC31CCN(C(=O)Nc2cccc(F)c2)CC1	DENV2 CPE rescue 33 (no result: C2C12 statin, PDI inh, Cneo AK release)
C[C@@H]1CN([C@H](C)CO)C(=O)c2cccc(NC(=O)C3CCOCC3)c2O[C@@H]1CN(C)C	none (no result: PDI inh)
C[C@@H]1CN([C@H](C)CO)C(=O)c2cc(C#Cc3ccccc3F)cnc2O[C@H]1CN(C)C(=O)C1CCOCC1	DENV2 CPE rescue 35 (no result: PDI inh)
C[C@@H]1CN([C@@H](C)CO)C(=O)c2cccc(NS(C)(=O)=O)c2O[C@@H]1CN(C)C(=O)Nc1ccccc1	none (no result: PDI inh)
O=C(Nc1cccc(F)c1)N[C@H]1CC[C@H](CCn2cc(Cc3ccccc3)nn2)O[C@@H]1CO	none (no result: PDI inh)
COc1ccc(NC(=O)Nc2ccc3c(c2)CC(=O)N([C@H](C)CO)C[C@@H](C)[C@@H](CN(C)S(=O)(=O)c2ccc(OC)cc2)O3)cc1	DENV2 CPE rescue 39.8 (no result: PDI inh)
Cc1ccc(S(=O)(=O)Nc2ccc3c(c2)C(=O)N([C@H](C)CO)C[C@H](C)[C@@H](CN(C)S(=O)(=O)c2ccc(Cl)cc2)O3)cc1	none (no result: C2C12 statin, PDI inh, Cneo AK release)
Cc1cc(C)c(NC(=O)Cn2nnc(C(=O)NCc3cccs3)c2N)c(C)c1	none (no result: ERp5 inh, F508del corr, DENV2 CPE rescue)
C[C@H](CO)N1C[C@H](C)[C@@H](CN(C)C(=O)C2CCC2)Oc2cc(C3=CCCC3)ccc2S1(=O)=O	DENV2 CPE rescue 32 (no result: PDI inh)
CCOc1ccccc1N1CCN(C(=O)c2cc3ccccc3cc2OC)CC1	F508del corr 17
Cc1c2cc(O)c(=O)cc-2oc2cc(O)c(O)cc12	F508del corr 16.8 (no result: DENV2 CPE rescue)
COC(=O)[C@H]1[C@H](CO)[C@H]2Cn3c(ccc(/C=C/c4ccccc4)c3=O)[C@H]2N1C(=O)c1cnccn1	none (no result: PDI inh)
Cc1noc(C)c1S(=O)(=O)Nc1ccc2c(c1)C(=O)N([C@H](C)CO)C[C@H](C)[C@H](CN(C)S(=O)(=O)c1ccc(F)cc1)OCCCC[C@@H](C)O2	none (no result: C2C12 statin, PDI inh)
C[C@H](CO)N1C[C@H](C)[C@@H](CN(C)Cc2cncnc2)Oc2ncc(-c3cccc(C#N)c3)cc2C1=O	none (no result: PDI inh)
CCOc1ccc(Cl)cc1C1=CC(=O)C[C@H](c2ccc(OC)cc2)C1	F508del corr 9.1 (no result: DENV2 CPE rescue)
O=C(CCl)Nc1nc(-c2ccco2)c(-c2ccco2)s1	PDI inh 62 (no result: C2C12 statin, F508del corr, Cneo AK release)
